The subject of data set [1] is MCF7. The data set can be described thus: Cell cycle arrest in human […] cells assessed as accumulation at G1 phase at 2.5 uM by propidium iodide staining by FACS analysis (reference value: 62.88%). It counts as functional. On the technique in general: A flow cytometer gives signals particle by particle.
A short description of data set [2]: Safety index, ratio of IC50 for human MCF10A cells to EC50 for human COLO205 cells. It is filed as toxicity, cell-based, COLO 205. Particulars: MCF10A cells versus COLO205 cells, read-out: Ratio IC50/EC50. A digest of the protocol: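 Safety index is the IC50 in the normal cells divided by the EC50 in the cancer cells. Both values come from MTT assays: cells in DMEM with 10% FBS, serum-starved 4 h, then exposed to compound across a 100nM-50µM dose range with 0.1% DMSO as vehicle control.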

For data set [3], the system named is MCF7. Put plainly: Antitumor activity against human MCF7 cells xenografted in NIH-3 mouse assessed as reduction in tumor volume at 16 mg/kg, po for 29 days relative to control. It counts as functional. The note with it: MCF7, 696 h. The procedure, abridged:
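MCF-7 cells (5x10^6 in 100μl PBS) injected intraperitoneally into NIH-III nude mice; after tumor induction, groups of n=10 dosed orally daily for 29 days at 8 or 16 mg/kg/day in 1% carboxymethyl cellulose (vehicle controls). Tumor diameter by vernier calipers every third day; volume = π/6×d³ (d mean diameter).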
For orientation: A xenograft is tissue or cells of one species grown in another, often human tumour cells in immunodeficient mice.

Data set [4] can be described thus: Antiproliferative activity against human HCT116 cells after 24 hrs by MTT assay. It counts as functional, cell-based. Particulars: HCT-116, 24 h. The procedure, abridged:
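MTT viability: cells seeded at 1×10^4 per well in DMEM with 10% FBS, left to adhere overnight, then serum-starved 4 h. Compounds were given at a range of doses, with 0.1% DMSO vehicle as control. EC50 was taken from dose-response curves spanning 100nM-50µM. Data are mean ± SEM from at least three independent experiments.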
In general terms: Tetrazolium dyes change colour on reduction, which living cells bring about.

Data set [5] concerns MCF7. Put plainly: Cell cycle arrest in human […] cells assessed as accumulation at G1 phase at 5 uM by propidium iodide staining by FACS analysis (reference value: 62.88%). It is filed as functional.
Data set [6] concerns MDA-MB-231. The data set can be described thus: Antiproliferative activity against human ER-positive MDA-MB-231 cells after 24 hrs by MTT assay. It counts as functional, cell-based. The note with it: mda-mb-231.
The subject of data set [7] is MCF7. The data set can be described thus: Cell cycle arrest in human […] cells assessed as accumulation at subG1 phase at 5 uM by propidium iodide staining by FACS analysis (reference value: 0.1%). It counts as functional.
The subject of data set [8] is MCF7. Put plainly: Cell cycle arrest in human […] cells assessed as accumulation at G1 phase at 7.5 uM by propidium iodide staining by FACS analysis (reference value: 62.88%). It counts as functional.
Data set [9] has as its target Insulin receptor (Homo sapiens) (UniProt P06213). Put plainly: Inhibition of IR (unknown origin) at 10 uM.
Data set [10] deals with MCF7. The data set can be described thus: Induction of apoptosis in human MCF7 cells xenografted in NIH-3 mouse assessed as decrease in cyclin D1 in tumor at 16 mg/kg, po for 25 days by qPCR. It counts as functional, organism-based. On the set-up: dose 16 mg/kg.
The target in data set [11] is Mitogen-activated protein kinase; ERK1/ERK2 (Homo sapiens) (UniProt P27361+P28482). Put plainly: Inhibition of basal level ERK1/2 phosphorylation in human MDA-MB-231 cells at 1 uM by ELISA. It counts as cell-based.
Data set [12] concerns MDA-MB-231. Put plainly: Inhibition of secreted PAI-1 protein expression in human MDA-MB-231 cells at 1 uM after 24 hrs by ELISA. It is filed as functional, cell-based. The procedure, abridged: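 MDA-MB-231 cells were treated at 1µM for 24 h, with or without EGF. PAI-1 protein concentration in the collected conditioned medium was then measured by ELISA.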
Data set [13] has as its target Epidermal growth factor receptor (Homo sapiens) (UniProt P00533). Put plainly: Inhibition of EGF-induced EGFR phosphorylation at Tyr845 in human MDA-MB-231 cells at 1 uM by ELISA. It is filed as cell-based. A digest of the protocol:
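MDA-MB-231 cells pretreated 1 h in serum-free medium, then EGF-stimulated for 15 min and lysed. Equal lysate protein (Bradford) assayed by ELISA kits for p-EGFR (Tyr1068, Tyr845, Tyr1173) and p-HER2. Absorbance read at 450 nm, normalized to total EGFR or HER2.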

The target in data set [14] is RAC-alpha serine/threonine-protein kinase (Homo sapiens) (UniProt P31749). The data set can be described thus: Inhibition of EGF-induced AKT phosphorylation in human MDA-MB-231 cells at 1 uM by ELISA. It counts as cell-based.
In data set [15] the test system is MCF7. The data set can be described thus: Inhibition of EGF expression in human MCF7 cells at 5 uM by ELISA. It is filed as functional, cell-based.
Data set [16] has as its system MDA-MB-231. Put plainly: Inhibition of TGF-betaR1 expression in human MDA-MB-231 cells at 1 uM after 24 hrs by qPCR analysis. It counts as functional, cell-based. A digest of the protocol:
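Gene expression was measured by qPCR in MDA-MB-231 breast cancer cells treated with 1µM compound. GAPDH served as the housekeeping internal control.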

Data set [17] deals with MCF7. Put plainly: Induction of apoptosis in human […] cells assessed as increase in Bax to Bcl2 ratio at 5 uM after 24 hrs by immunoblotting analysis. It is filed as functional, cell-based. A digest of the protocol: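 Immunoblot of Bax and Bcl-2 in cell lysates, loading normalized to actin; mean ± SEM, three independent experiments.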
For data set [18], the target named is Epidermal growth factor receptor (Homo sapiens) (UniProt P00533). Put plainly: Inhibition of EGF-induced EGFR phosphorylation at Tyr1148 in human MCF7 cells at 1 uM by ELISA. It counts as cell-based.
Data set [19] concerns MDA-MB-231. The data set can be described thus: Induction of cAMP level in human MDA-MB-231 cells at 0.1 to 25 uM. It counts as functional, cell-based. A digest of the protocol:
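MDA-MB-231 cells serum-starved for 4 h, treated with 500μM IBMX for 30 min, then exposed to compound for a further 30 min. Cellular cAMP read by HTRF kit.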

Data set [20] concerns Mast/stem cell growth factor receptor Kit (Homo sapiens), P10721 [D816H]. Put plainly: Inhibition of cKit D816H mutant (unknown origin) at 10 uM. The procedure, abridged:
(§1)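 Cell-free kinase profiling was run as a standard 33P-ATP-based in vitro kinase assay.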

The subject of data set [21] is MDA-MB-231. The data set can be described thus: Inhibition of MMP9 expression in human MDA-MB-231 cells at 1 uM after 24 hrs by qPCR analysis. It counts as functional, cell-based. A digest of the protocol: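 MDA-MB-231 cells treated at 1µM. Transcript levels measured by qPCR with GAPDH as internal control.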
The test system of data set [22] is MDA-MB-231. Put plainly: Antiproliferative activity against human […] cells assessed as absence of growth recovery treated > 5 uM for 24 hrs followed by maintained in drug free medium for 72 hrs by MTT assay. It is filed as functional, cell-based.
In data set [23] the test system is MDA-MB-231. The data set can be described thus: Inhibition of cell migration in human MDA-MB-231 cells assessed as […] at 1 uM after 24 hrs by wound healing assay. It counts as functional, cell-based.
Data set [24] has as its system Mast/stem cell growth factor receptor Kit (Homo sapiens), P10721 [D816V]. Put plainly: Inhibition of cKit D816V mutant (unknown origin) at 10 uM. A digest of the protocol: as §1
Data set [25] deals with Dual specificity calcium/calmodulin-dependent 3',5'-cyclic nucleotide phosphodiesterase 1A (Homo sapiens) (UniProt P54750). The data set can be described thus: Inhibition of PDE1A3 (unknown origin) activity at 1 to 10 uM. A digest of the protocol:
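Recombinant PDE isoform activity was read by fluorescence polarization. A binding reagent complexes with the nucleotide monophosphate that the phosphodiesterase generates from cAMP/cGMP, and this raises the polarization of the labelled substrate. Reference standards were PDE1A3 10µM IBMX, PDE2A3 1nM BAY 60-7550, PDE3CAT 1µM cilostazol, PDE4CAT rolipram, PDE5CAT 0.1µM sildenafil, PDE7A […], PDE8A1 10µM BRL-50481, PDE9A1 1µM SB 36216 and PDE11A1 dipyridamole.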

This is an account of results in ChEMBL document CHEMBL3352791, “Thioaryl naphthylmethanone oxime ether analogs as novel anticancer agents” (J Med Chem, 2014).

SMILES strings stand for the structures. Activity calls are given as the source filed them. The calls are words filed in the database; no cut-off is given here.

Epidermal growth factor receptor (Homo sapiens), sequence (P00533 whole entry): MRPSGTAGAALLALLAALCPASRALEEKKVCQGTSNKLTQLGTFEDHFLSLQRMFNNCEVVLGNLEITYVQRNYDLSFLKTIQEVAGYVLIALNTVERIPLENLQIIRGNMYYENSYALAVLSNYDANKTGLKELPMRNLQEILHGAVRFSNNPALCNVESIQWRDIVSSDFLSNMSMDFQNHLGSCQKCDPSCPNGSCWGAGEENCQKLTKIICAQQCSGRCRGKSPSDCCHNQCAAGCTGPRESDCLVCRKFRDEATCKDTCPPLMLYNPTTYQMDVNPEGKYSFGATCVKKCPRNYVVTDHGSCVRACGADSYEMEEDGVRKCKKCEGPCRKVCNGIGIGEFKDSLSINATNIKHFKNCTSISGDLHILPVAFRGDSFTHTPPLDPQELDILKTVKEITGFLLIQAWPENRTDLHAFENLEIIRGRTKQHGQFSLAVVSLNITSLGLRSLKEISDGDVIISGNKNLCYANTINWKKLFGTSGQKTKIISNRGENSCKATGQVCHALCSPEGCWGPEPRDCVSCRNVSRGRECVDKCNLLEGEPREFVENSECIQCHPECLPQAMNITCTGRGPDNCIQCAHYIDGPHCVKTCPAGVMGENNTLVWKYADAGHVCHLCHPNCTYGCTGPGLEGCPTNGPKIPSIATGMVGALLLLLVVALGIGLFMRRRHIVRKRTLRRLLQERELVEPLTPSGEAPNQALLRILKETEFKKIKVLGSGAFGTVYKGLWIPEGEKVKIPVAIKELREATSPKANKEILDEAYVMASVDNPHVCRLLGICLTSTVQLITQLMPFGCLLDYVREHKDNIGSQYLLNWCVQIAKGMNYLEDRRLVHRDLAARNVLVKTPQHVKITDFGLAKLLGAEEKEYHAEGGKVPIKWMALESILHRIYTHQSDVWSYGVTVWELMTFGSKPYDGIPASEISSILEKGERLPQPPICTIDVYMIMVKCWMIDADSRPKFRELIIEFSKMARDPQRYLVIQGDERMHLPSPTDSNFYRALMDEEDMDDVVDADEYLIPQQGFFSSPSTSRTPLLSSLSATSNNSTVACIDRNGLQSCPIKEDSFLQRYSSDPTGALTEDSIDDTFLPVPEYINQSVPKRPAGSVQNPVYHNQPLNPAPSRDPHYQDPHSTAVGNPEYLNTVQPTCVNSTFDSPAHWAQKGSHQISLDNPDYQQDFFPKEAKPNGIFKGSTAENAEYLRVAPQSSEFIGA
Insulin receptor (Homo sapiens), sequence (P06213 28-758 limits assumed): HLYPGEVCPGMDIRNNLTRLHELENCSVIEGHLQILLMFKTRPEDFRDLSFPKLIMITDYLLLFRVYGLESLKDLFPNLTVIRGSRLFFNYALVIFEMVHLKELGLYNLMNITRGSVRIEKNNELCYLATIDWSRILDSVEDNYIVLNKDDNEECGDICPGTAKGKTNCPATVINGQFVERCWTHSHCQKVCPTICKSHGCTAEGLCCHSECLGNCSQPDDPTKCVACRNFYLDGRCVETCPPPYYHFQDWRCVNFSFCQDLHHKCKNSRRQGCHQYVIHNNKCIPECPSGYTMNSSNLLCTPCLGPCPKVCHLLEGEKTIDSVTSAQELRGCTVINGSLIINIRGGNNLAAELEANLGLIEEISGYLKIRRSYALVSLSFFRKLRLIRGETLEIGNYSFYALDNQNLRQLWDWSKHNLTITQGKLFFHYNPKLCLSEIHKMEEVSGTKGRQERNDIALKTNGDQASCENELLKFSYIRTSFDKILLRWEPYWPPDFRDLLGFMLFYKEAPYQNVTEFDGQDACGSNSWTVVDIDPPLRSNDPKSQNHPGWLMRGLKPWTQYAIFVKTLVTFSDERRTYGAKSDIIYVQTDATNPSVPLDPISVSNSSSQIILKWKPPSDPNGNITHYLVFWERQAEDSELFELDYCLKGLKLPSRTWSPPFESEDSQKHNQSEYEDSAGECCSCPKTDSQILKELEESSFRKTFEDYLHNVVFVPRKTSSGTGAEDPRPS
Insulin receptor (Homo sapiens), sequence (P06213 763-1382 limits assumed): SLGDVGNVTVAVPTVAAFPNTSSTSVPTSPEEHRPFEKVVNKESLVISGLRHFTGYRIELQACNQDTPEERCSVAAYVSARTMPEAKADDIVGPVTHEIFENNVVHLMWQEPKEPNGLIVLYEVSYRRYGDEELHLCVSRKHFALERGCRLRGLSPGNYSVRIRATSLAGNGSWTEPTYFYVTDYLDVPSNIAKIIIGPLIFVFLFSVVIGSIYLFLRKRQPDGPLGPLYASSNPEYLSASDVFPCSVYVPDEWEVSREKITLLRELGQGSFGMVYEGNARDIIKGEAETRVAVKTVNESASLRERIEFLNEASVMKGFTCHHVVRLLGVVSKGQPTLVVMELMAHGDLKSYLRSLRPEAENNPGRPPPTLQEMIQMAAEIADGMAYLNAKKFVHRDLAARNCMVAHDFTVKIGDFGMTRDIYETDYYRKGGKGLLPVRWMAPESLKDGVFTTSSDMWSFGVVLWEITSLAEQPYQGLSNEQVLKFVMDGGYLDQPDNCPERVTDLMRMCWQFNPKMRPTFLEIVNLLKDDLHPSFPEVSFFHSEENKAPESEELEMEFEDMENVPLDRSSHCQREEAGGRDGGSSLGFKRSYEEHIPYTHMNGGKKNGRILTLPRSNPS
Mast/stem cell growth factor receptor Kit (Homo sapiens), P10721 [D816V], sequence (P10721 whole entry D816V): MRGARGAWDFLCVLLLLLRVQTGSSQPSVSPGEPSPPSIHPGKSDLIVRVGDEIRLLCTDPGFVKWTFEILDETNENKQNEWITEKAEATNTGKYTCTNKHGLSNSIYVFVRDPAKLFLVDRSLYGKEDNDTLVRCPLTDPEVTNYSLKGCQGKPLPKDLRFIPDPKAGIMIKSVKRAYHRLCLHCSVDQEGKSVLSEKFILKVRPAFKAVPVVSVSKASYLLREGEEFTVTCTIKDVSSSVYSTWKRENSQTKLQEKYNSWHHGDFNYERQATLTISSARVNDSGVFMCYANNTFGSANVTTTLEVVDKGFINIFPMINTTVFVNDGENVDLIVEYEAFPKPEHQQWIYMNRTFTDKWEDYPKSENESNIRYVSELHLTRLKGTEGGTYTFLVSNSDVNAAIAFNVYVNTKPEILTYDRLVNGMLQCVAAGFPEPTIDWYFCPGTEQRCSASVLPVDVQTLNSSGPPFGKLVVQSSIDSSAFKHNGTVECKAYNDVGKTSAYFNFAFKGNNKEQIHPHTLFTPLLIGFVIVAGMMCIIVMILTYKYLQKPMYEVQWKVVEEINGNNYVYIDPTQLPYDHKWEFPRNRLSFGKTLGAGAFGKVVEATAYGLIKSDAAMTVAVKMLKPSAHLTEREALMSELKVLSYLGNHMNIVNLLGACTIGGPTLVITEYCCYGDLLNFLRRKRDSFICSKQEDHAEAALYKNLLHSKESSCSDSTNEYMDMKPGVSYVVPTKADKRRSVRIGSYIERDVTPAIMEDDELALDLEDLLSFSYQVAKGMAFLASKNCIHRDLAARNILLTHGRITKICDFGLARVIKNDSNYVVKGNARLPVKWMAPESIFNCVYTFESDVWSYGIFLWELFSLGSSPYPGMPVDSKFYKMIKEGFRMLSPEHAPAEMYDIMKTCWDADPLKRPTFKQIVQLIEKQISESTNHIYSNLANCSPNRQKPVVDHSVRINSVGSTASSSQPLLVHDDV
Dual specificity calcium/calmodulin-dependent 3',5'-cyclic nucleotide phosphodiesterase 1A (Homo sapiens), sequence (P54750 whole entry, canonical isoform): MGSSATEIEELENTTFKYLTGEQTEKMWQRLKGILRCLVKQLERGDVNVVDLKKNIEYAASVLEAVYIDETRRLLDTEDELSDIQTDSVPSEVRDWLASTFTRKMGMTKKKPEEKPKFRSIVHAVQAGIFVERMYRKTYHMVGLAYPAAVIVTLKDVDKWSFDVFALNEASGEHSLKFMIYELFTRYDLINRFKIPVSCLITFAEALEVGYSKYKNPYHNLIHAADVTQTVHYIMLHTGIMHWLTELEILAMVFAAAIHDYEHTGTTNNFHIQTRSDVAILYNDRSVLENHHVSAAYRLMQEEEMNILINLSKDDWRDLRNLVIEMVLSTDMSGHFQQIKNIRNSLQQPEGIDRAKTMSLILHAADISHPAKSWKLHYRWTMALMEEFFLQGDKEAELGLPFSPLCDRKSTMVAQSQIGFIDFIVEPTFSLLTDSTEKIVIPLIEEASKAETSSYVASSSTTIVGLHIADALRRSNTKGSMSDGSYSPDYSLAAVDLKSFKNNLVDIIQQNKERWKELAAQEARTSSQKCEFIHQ
Mitogen-activated protein kinase; ERK1/ERK2 (Homo sapiens), sequence (P27361 whole entry, looked up): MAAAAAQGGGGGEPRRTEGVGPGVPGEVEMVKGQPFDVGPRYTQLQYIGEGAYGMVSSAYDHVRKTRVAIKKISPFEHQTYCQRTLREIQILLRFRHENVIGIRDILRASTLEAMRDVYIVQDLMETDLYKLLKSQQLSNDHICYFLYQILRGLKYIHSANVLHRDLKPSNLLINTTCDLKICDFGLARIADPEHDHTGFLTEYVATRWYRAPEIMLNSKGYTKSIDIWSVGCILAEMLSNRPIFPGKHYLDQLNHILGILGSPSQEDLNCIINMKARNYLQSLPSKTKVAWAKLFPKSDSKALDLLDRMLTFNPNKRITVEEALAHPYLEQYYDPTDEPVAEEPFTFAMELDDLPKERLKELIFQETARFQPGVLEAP
Mitogen-activated protein kinase; ERK1/ERK2 (Homo sapiens), sequence (P28482 whole entry, looked up): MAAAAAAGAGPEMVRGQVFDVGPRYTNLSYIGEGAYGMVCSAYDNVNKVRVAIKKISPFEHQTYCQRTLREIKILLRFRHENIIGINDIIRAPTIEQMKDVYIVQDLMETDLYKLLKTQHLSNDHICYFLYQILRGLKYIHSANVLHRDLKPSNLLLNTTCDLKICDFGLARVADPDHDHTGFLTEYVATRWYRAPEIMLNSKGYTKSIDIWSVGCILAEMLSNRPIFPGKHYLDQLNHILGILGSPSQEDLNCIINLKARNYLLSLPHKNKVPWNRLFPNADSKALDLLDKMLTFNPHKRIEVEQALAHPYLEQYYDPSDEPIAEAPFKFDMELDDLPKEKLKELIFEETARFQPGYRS
Mast/stem cell growth factor receptor Kit (Homo sapiens), P10721 [D816H], sequence (P10721 whole entry D816H): as the sequence (P10721 whole entry D816V) above, with V816H counted along it

By inhibition in vivo is commonly meant the drop in the measured response relative to a control, in per cent. As a reminder, the EC50 is the midpoint of the concentration-response curve. The low end stands for a more potent agent, the high end for a less potent agent. Turning to `CCN(CC)CCO/N=C(\c1ccc(SC)cc1)c1cccc2ccccc12.O=C(O)C(=O)O`, the Activity in the data set on MCF7 [1] stood at 70.71%; in the data set with MCF7 [5], 74.66%; with MCF7 [7], 0.9%; with MCF7 [8], 85.99%. For the same compound, in [2], the selectivity ratio stood at 4.7. Further, the inhibition in vivo at 16 mg/kg in the data set on MCF7 [3] is 50%. Besides, the EC50 in [4] stood at 7.7 µM; in the data set on MDA-MB-231 [6], 7.2 µM.
As for `CCN(CC)CCO/N=C(\c1ccc(SC)cc1)c1cccc2ccccc12`, the inhibition result (in [9]; in the data set with MDA-MB-231 [16]; in data set [20]; in data set [24]; in data set [25]) was “inactive” each time. The outcome with MCF7 [10], in the data set with MCF7 [17], in the data set with MDA-MB-231 [19] and with MDA-MB-231 [22] was Active. For the same compound, the inhibition result (in [11]; in the data set on MDA-MB-231 [12]; in data set [13]; in [14]; in the data set on MCF7 [15]; in data set [18]) was “Active” throughout. Moreover, the inhibition result in the data set on MDA-MB-231 [21] and in the data set with MDA-MB-231 [23] was “Active” each time.
